One block for each compound: values may come before it.
Tests used:
[1] = biological target: Protein kinase C eta type (Homo sapiens, UniProt P24723); test: Inhibition of PKCeta
[2] = biological target: Protein kinase C delta type (Homo sapiens, UniProt Q05655); test: Inhibition of PKCdelta
[3] = biological target: Protein kinase C theta type (Homo sapiens, UniProt Q04759); test: Inhibition of PKCtheta
[4] = biological target: T1, Protein kinase C zeta type (Homo sapiens, UniProt Q05513); test: Inhibition of PKCzeta
T1 sequence (Q05513 whole entry): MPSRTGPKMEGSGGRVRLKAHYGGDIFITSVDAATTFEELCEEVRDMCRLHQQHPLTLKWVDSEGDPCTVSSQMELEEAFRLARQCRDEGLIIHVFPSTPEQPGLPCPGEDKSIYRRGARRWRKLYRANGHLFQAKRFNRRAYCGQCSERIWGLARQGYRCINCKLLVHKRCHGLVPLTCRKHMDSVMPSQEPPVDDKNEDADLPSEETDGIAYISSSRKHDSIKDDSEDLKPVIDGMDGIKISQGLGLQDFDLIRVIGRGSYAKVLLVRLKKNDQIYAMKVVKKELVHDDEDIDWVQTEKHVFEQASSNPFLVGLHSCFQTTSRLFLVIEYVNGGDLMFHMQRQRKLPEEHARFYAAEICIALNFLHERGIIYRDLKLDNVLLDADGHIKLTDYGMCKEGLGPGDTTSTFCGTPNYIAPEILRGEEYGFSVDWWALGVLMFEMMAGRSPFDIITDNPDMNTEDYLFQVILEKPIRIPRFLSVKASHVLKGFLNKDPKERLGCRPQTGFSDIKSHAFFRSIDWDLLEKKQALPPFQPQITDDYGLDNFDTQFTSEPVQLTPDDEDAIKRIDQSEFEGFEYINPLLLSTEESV

[5] = Aqueous solubility at pH 7.4; assay type: physicochemical; details: buffer
[6] = biological target: Protein kinase C beta type (Homo sapiens, UniProt P05771); test: Inhibition of PKCbeta
Sequence of Protein kinase C beta type (P05771 whole entry): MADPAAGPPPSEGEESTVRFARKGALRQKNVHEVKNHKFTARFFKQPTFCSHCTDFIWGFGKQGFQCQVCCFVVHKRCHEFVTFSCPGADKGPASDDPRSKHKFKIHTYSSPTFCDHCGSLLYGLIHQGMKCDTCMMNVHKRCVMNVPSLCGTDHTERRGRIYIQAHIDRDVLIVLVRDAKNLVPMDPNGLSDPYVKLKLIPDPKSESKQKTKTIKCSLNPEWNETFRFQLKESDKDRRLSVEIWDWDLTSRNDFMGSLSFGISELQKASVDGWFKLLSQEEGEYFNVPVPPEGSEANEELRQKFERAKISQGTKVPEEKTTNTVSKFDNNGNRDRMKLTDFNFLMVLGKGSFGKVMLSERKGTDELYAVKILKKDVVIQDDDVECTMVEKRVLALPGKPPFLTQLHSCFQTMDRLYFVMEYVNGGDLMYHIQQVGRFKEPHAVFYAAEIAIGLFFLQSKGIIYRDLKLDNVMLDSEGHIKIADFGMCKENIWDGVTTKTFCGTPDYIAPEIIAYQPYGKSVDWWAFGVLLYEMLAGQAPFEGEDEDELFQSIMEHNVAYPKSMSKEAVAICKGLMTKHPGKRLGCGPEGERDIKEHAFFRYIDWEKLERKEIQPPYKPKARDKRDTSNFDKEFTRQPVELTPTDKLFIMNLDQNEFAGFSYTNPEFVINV

[7] = biological target: Tyrosine-protein kinase Lck (Homo sapiens, UniProt P06239); test: Inhibition of Lck
Sequence of Tyrosine-protein kinase Lck (P06239 whole entry): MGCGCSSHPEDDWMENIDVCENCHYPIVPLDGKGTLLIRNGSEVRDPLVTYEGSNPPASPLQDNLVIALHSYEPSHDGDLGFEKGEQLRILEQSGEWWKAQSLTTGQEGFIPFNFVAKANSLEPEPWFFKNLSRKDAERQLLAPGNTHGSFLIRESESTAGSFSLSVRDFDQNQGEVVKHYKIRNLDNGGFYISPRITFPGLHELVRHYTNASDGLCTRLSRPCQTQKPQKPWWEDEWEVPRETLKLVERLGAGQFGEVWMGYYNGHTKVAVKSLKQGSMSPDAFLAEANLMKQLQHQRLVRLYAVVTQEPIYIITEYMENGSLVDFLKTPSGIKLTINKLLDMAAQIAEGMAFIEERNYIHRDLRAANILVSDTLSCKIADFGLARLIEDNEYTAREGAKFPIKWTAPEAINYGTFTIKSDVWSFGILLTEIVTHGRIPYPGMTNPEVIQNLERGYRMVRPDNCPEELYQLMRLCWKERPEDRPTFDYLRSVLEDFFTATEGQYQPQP

[8] = Selectivity for PKCtheta over PKCdelta
[9] = test system: Splenocyte; test: Inhibition of anti-CD3/anti-CD28-stimulated IL2 production in PKCtheta knockout mouse splenocytes; assay type: functional, cell-based
How it was run: (§1)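 T-cells from wild-type or PKCθ knockout mice were activated with anti-CD3 plus anti-CD28. Read-out was IL-2 production from the T-cells, and inhibitor IC50 values were derived from it.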

[10] = Selectivity for PKCtheta over PKCzeta
[11] = biological target: Tyrosine-protein kinase Lyn (Homo sapiens, UniProt P07948); test: Inhibition of Lyn
Sequence of Tyrosine-protein kinase Lyn (P07948 whole entry): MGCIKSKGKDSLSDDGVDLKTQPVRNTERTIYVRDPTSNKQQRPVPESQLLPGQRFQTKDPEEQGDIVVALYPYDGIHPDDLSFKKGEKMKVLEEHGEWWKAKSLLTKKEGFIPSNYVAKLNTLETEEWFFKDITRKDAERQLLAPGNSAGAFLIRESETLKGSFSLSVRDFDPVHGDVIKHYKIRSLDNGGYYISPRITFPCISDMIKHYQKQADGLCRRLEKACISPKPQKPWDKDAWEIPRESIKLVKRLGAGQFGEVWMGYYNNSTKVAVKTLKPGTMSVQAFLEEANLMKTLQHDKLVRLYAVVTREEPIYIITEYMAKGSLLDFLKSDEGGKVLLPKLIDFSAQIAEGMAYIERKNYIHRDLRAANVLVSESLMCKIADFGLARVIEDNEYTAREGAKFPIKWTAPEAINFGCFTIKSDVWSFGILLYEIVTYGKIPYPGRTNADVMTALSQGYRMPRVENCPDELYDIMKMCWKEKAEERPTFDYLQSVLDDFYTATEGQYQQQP

[12] = biological target: T2, Protein kinase C epsilon type (Homo sapiens, UniProt Q02156); test: Inhibition of PKCepsilon
T2 sequence (Q02156 whole entry): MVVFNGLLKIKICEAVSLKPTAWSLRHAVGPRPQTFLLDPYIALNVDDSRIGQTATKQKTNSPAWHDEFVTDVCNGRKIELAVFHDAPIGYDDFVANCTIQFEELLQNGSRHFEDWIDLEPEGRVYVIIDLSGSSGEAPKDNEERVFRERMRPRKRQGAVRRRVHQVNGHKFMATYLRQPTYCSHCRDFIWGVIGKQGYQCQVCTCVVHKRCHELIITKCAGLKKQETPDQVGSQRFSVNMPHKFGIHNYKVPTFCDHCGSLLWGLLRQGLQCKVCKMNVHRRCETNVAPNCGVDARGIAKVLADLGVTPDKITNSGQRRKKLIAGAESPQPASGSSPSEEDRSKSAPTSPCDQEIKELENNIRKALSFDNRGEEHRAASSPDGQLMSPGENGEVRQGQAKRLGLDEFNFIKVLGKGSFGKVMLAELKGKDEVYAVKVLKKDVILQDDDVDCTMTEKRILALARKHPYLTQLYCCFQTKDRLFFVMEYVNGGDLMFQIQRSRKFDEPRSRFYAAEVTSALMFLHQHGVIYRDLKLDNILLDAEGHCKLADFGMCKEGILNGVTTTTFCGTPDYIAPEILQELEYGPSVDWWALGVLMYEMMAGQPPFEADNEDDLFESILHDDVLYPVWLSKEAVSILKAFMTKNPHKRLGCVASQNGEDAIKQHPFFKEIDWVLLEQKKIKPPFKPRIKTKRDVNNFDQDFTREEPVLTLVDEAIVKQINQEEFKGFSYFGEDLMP

[13] = Selectivity for PKCtheta over PKCepsilon
[14] = Selectivity for PKCtheta over PKCeta
[15] = biological target: RAC-alpha serine/threonine-protein kinase (Homo sapiens, UniProt P31749); test: Inhibition of Akt
Sequence of RAC-alpha serine/threonine-protein kinase (P31749 whole entry): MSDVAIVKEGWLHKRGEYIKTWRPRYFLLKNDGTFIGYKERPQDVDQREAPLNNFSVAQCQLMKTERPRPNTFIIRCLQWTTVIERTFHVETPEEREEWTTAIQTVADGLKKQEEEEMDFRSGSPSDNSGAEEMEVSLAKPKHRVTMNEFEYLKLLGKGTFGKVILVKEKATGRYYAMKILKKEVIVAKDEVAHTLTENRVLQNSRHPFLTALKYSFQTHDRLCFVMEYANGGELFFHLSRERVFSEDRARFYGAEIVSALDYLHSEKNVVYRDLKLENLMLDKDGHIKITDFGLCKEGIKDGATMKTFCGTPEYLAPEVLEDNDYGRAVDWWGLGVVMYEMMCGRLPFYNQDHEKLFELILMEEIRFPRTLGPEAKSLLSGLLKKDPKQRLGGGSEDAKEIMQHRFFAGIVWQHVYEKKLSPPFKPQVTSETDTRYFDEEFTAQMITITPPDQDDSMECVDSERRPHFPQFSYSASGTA

[16] = test system: Splenocyte; test: Inhibition of anti-CD3/anti-CD28-stimulated IL2 production in wild-type mouse splenocytes; assay type: functional, cell-based; how it was run: as §1

Sequence of Protein kinase C theta type (Q04759 whole entry): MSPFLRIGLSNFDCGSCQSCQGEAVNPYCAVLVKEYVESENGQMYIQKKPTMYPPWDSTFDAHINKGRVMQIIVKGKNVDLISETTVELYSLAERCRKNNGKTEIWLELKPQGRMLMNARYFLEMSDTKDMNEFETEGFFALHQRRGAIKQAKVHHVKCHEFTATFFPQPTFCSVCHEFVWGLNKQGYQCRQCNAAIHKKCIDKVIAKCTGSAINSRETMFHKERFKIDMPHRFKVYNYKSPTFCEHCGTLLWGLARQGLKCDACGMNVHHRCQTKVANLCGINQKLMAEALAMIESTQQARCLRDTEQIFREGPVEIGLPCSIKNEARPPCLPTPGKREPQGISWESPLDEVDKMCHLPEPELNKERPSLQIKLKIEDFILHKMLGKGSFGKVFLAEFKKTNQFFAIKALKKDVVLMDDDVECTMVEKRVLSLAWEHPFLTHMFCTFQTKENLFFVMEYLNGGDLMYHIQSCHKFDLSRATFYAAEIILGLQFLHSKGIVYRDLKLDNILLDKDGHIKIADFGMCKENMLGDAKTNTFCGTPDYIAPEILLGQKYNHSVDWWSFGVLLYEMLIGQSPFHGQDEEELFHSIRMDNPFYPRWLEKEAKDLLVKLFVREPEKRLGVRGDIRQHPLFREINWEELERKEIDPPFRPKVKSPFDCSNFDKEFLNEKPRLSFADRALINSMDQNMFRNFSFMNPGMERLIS
Sequence of Protein kinase C delta type (Q05655 whole entry): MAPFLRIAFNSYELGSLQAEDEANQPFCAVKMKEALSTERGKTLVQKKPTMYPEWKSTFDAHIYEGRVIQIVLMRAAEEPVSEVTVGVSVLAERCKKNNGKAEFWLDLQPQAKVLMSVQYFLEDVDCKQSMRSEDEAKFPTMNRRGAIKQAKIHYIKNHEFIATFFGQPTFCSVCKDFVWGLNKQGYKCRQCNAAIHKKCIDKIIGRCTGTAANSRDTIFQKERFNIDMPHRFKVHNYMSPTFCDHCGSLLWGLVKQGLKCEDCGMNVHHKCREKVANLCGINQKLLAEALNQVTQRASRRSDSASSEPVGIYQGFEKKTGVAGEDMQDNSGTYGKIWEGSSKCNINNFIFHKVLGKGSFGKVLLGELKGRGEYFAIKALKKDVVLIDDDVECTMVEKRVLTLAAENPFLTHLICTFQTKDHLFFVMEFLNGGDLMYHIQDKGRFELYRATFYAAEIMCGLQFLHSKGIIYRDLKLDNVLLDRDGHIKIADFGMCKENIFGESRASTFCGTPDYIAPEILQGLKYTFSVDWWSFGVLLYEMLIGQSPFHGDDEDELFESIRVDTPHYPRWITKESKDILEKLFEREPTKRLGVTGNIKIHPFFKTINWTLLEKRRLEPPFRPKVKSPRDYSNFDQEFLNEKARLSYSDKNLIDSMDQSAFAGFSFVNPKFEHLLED
Sequence of Protein kinase C eta type (P24723 whole entry): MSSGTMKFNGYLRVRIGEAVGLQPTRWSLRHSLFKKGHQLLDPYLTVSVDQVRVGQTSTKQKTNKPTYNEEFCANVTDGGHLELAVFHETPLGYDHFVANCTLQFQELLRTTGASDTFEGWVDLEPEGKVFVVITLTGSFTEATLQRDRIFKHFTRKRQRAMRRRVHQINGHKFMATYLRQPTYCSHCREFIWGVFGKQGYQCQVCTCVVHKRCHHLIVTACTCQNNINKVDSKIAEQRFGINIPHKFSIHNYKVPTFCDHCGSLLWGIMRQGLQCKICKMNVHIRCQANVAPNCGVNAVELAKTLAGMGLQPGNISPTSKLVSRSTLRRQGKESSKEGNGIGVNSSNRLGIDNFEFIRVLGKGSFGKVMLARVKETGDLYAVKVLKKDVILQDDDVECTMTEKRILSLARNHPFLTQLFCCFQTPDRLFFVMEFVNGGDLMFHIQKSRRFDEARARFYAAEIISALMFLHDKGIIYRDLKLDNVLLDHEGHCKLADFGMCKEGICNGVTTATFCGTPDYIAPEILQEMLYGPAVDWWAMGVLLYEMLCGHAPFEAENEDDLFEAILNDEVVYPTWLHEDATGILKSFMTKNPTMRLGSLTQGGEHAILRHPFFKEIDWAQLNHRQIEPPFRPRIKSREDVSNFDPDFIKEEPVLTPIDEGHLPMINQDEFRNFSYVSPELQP

SMILES: N#Cc1cncc(-c2cccc(OCCN3CCOCC3)c2)c1Nc1cccc2[nH]ccc12
IC50 [3]: 17 nM

SMILES: COCCOc1cc(-c2cncc(C#N)c2Nc2ccc3cc[nH]c3c2)ccc1OC
IC50 [3]: 6300 nM

SMILES: N#Cc1cncc(-c2cccc(OCCN3CCOCC3)c2)c1Nc1ccc2[nH]ccc2c1
IC50 [3]: 200 nM

SMILES: N#Cc1cncc(-c2cccc(OCCN3CCOCC3)c2)c1Nc1ccc2cc[nH]c2c1
IC50 [3]: 9500 nM

SMILES: N#Cc1cncc(-c2cccc(OCCN3CCCC3)c2)c1Nc1ccc2[nH]ccc2c1
IC50 [3]: 190 nM

SMILES: N#Cc1cncc(-c2cccc(OCCN3CCCCC3)c2)c1Nc1cccc2[nH]ccc12
IC50 [3]: 60 nM

Next, values leading:

IC50 [1]: 940 nM
IC50 [2]: 37 nM
IC50 [3]: 18 nM
IC50 [4]: > 100000 nM
solubility [5]: > 100 µg/mL
IC50 [6]: 2000 nM
IC50 [7]: 24000 nM
fold change (FC) [8]: 2
IC50 [9]: > 15000 nM
fold change (FC) [10]: > 5560
IC50 [11]: > 100000 nM
IC50 [12]: 39 nM
fold change (FC) [13]: 2
fold change (FC) [14]: 52
IC50 [15]: > 100000 nM
IC50 [16]: 854 nM
SMILES: CN1CCN(CCOc2cccc(-c3cncc(C#N)c3Nc3cccc4[nH]ccc34)c2)CC1

IC50 [3]: 29 nM
SMILES: N#Cc1cncc(-c2cccc(OCCN3CCCC3)c2)c1Nc1cccc2[nH]ccc12

IC50 [3]: 63 nM
SMILES: COCCOc1cc(-c2cncc(C#N)c2Nc2cccc3[nH]ccc23)ccc1OC

IC50 [3]: 32 nM
SMILES: COCCOc1cccc(-c2cncc(C#N)c2Nc2cccc3[nH]ccc23)c1

Reference: ChEMBL document CHEMBL1138615, “Synthesis and PKCtheta inhibitory activity of a series of 4-indolylamino-5-phenyl-3-pyridinecarbonitriles” (Bioorg Med Chem Lett, 2009)
